We go through 10 compounds from ChEMBL document CHEMBL1177650, “Synthesis, structural elucidation and in vitro antiparasitic activity against Trypanosoma cruzi and Leishmania chagasi parasites of novel tetrahydro-1-benzazepine derivatives” (Bioorg Med Chem, 2010).

The nature of series [1]: Cytotoxicity against african green monkey Vero cells after 72 hrs by MTT assay. Type of series: cell-based. The conditions noted are these: chlorocebus sabaeus. The essentials:
(§1)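 Vero or transformed THP-1 cells incubated with compound (0.3–300 μM) 72 h at 37 °C, 5% CO2; untreated controls. MTT read-out, formazan OD at 580 nm; % cytotoxicity = 100 × (OD control − OD treated)/OD control. CC50/CC90 by sigmoidal regression; triplicates, repeated twice. DMSO stocks 100× concentrated, diluted in medium.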
(In general: Tetrazolium dyes change colour on reduction, which living cells bring about.)

The subject of series [2] is Trypanosoma cruzi. Description: Antitrypanosomal activity against Trypanosoma cruzi 320I01 epimastigotes after 72 hrs by haemocytometry. Type of series: functional, organism-based. The conditions noted are these: 320I01, 72 h. The essentials: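 Late-phase T. cruzi epimastigotes cultured in LIT medium with hiFCS at 28 °C; threefold serial dilutions (0.3–100 μM) for 72 h at 28 °C, untreated controls. Parasites counted in a haemocytometer; IC50/IC90 by sigmoidal regression; each concentration in triplicate, two experiments.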

A short description of series [3]: Selectivity index, CC50 for african green monkey Vero cells to IC50 for Trypanosoma cruzi 320I01 epimastigote. It is filed as functional. The essentials: (§2)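 Selectivity index computed as CC50 in Vero cells divided by IC50 against the T. cruzi stage named in the line.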
The subject of series [4] is Trypanosoma cruzi. Description: Antitrypanosomal activity against Trypanosoma cruzi 320I01 amastigotes infected in african green monkey Vero cells after 5 days by Giemsa staining. It is filed as functional, organism-based. The conditions noted are these: 320I01, Vero, 120 h. The essentials: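 Vero cells (RPMI, 5% hiSBF, 37 °C, 5% CO2) infected 24 h with tissue-derived T. cruzi trypomastigotes at parasite:cell 10:1. Compound dilutions (top 100 μM) applied 5 days at 37 °C, 5% CO2, medium changed once at day 3. Infected cells scored per 300 cells on methanol-fixed Giemsa preparations; IC50/IC90 by sigmoidal regression; triplicates, two experiments.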

A short description of series [5]: Selectivity index, CC50 for african green monkey Vero cells to IC50 for Trypanosoma cruzi 320I01 amastigotes. It is filed as functional. The essentials:
as §2

The test system of series [6] is Leishmania chagasi. Description: Antileishmanial activity against Leishmania chagasi MHOM/BR/74/PP75 promastigotes after 72 hrs by haemocytometry. It is filed as functional, organism-based. Conditions: MHOM/BR/74/PP75, 72 h. The essentials:
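Late-phase L. chagasi promastigotes, grown at 28 °C in RPMI 1640 with hemin, HEPES and 10% hiSBF, exposed to threefold serial dilutions (0.3–100 μM) for 72 h at 28 °C; untreated controls. Growth inhibition from haemocytometer counts; IC50/IC90 by sigmoidal regression; triplicates, repeated twice.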

The nature of series [7]: Cytotoxicity against human THP1 cells after 72 hrs by MTT assay. Conditions: THP-1 cells. It is filed as cell-based. The essentials:
as §1

Series [8] in a line: Selectivity index, CC50 for human THP1 cells to IC50 for Leishmania chagasi MHOM/BR/74/PP75 promastigotes. Type of series: functional, THP-1. The essentials:
(§3)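 Selectivity index computed as CC50 in THP-1 cells divided by IC50 against the L. chagasi stage named in the line.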

Series [9] concerns Leishmania chagasi. Kind of series: Antileishmanial activity against Leishmania chagasi MHOM/BR/74/PP75 amastigotes infected in human THP1 cells after 5 days by Giemsa staining. It is filed as functional, organism-based. Conditions: MHOM/BR/74/PP75, THP-1, 120 h. The essentials: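 THP-1 cells (RPMI, 5% hiSBF, 37 °C, 5% CO2) transformed, then infected 24 h with late-phase L. chagasi promastigotes at parasite:cell 10:1. Treated with compound dilutions (top 100 μM) 5 days at 37 °C, 5% CO2, medium changed once after 3 days. Infected cells counted per 300 cells on methanol-fixed Giemsa slides; IC50/IC90 by sigmoidal regression; triplicates, repeated twice.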

Series [10] can be described thus: Selectivity index, CC50 for human THP1 cells to IC50 for Leishmania chagasi MHOM/BR/74/PP75 amastigotes. Type of series: functional, THP-1. The essentials:
as §3

On to `Clc1ccccc1[C@@H]1C[C@@H]2Cc3ccccc3N1O2` (relative stereo), for which the figures for the CC50 at 72 h in [1] and in series [7] were 111 µM and 110 µM, respectively. Also, the CC90 at 72 h was over 300 µM in series [1] and 211 µM in series [7]. Also, the IC50 (in general, the concentration needed to halve the response being measured) is 19.4 µM with Trypanosoma cruzi [2], over 100 µM in the series on Trypanosoma cruzi [4], 25.1 µM in the series with Leishmania chagasi [6] and over 100 µM in the series with Leishmania chagasi [9]. Moreover, the IC90 (as a rule, the point of the concentration-response curve where the effect stands at 90%) in the series with Trypanosoma cruzi [2] is 57.8 µM; in the series on Trypanosoma cruzi [4], over 100 µM; with Leishmania chagasi [6], over 100 µM; in the series with Leishmania chagasi [9], over 100 µM. The “Selectivity Index” value is recorded as 5.71 in series [3], over 1 in series [5], 4.37 in series [8] and over 1 in [10].
As to `Cc1ccc2c(c1)C[C@H]1C[C@@H](c3ccccc3Cl)N2O1` (relative stereo), the cytotoxic concentration (CC50) (commonly the concentration that lowers cell viability or growth by half) at 72 h in [1] came to 50.2 µM; in series [7] it was 66.8 µM. Besides, the values for the CC90 at 72 h in [1] and in series [7] were over 300 µM and 109 µM, respectively. The IC50 with Trypanosoma cruzi [2] was 14.3 µM; in the series on Trypanosoma cruzi [4] it was 51.9 µM; in the series with Leishmania chagasi [6] it was 41.7 µM; in the series with Leishmania chagasi [9] it was over 100 µM. For the same compound, the IC90 was 30.4 µM in the series on Trypanosoma cruzi [2], over 100 µM with Trypanosoma cruzi [4], 49.5 µM with Leishmania chagasi [6] and over 100 µM with Leishmania chagasi [9]. Moreover, the “Selectivity Index” value in series [3] was 3.51; in series [5] it was 0.96; in [8], 1.6; in series [10], over 0.66.
As to `Clc1ccc2c(c1)C[C@H]1C[C@@H](c3ccccc3Cl)N2O1` (relative stereo), the half-maximal cytotoxic concentration (CC50) at 72 h in series [1] was 109 µM; in series [7], over 300 µM. For the same compound, the CC90 at 72 h in series [1] and in series [7] was over 300 µM in each case. Also, the half-maximal inhibitory concentration (IC50) is 17.6 µM in the series on Trypanosoma cruzi [2], over 100 µM in the series on Trypanosoma cruzi [4], 51.3 µM in the series on Leishmania chagasi [6] and over 100 µM in the series with Leishmania chagasi [9]. The IC90 was 43.9 µM with Trypanosoma cruzi [2], over 100 µM in the series with Trypanosoma cruzi [4], over 100 µM with Leishmania chagasi [6] and over 100 µM in the series on Leishmania chagasi [9]. Also, the “Selectivity Index” value in series [3] is recorded as 6.17; in series [5], over 1; in series [8], over 5; in series [10], over 3.
Turning to `Fc1ccccc1[C@@H]1C[C@@H]2Cc3cc(Cl)ccc3N1O2` (relative stereo), the results for the cytotoxic concentration (CC50) at 72 h in series [1] and in series [7] were 123 µM and over 300 µM, respectively. The CC90 at 72 h in [1] and in series [7] was over 300 µM throughout. Besides, the IC50 in the series with Trypanosoma cruzi [2] is 18.9 µM; with Trypanosoma cruzi [4] it was over 100 µM; in the series on Leishmania chagasi [6], 23.8 µM; in the series on Leishmania chagasi [9] it was over 100 µM. The concentration for an effect of 90% (IC90) is 38.1 µM with Trypanosoma cruzi [2], over 100 µM in the series on Trypanosoma cruzi [4], 67.3 µM in the series with Leishmania chagasi [6] and over 100 µM in the series on Leishmania chagasi [9]. In addition, the “Selectivity Index” value in series [3] is listed as 6.51; in [5] it was over 1; in series [8], over 12; in series [10], over 3.
Turning to `Clc1cccc(Cl)c1[C@@H]1C[C@@H]2Cc3ccccc3N1O2` (relative stereo), the CC50 at 72 h in series [1] and in series [7] was over 300 µM throughout. For the same compound, the CC90 at 72 h in series [1] and in series [7] was over 300 µM throughout. Further, the half-maximal inhibitory concentration (IC50) in the series with Trypanosoma cruzi [2], in the series with Trypanosoma cruzi [4], in the series on Leishmania chagasi [6] and in the series on Leishmania chagasi [9] was over 100 µM each time. Moreover, the IC90 with Trypanosoma cruzi [2], in the series on Trypanosoma cruzi [4], in the series on Leishmania chagasi [6] and in the series with Leishmania chagasi [9] was over 100 µM throughout. For the same compound, the “Selectivity Index” value in series [3], in [5], in [8] and in series [10] was over 3 in each case.
For `Fc1ccccc1[C@@H]1C[C@@H]2Cc3ccccc3N1O2` (relative stereo), the CC50 at 72 h is over 300 µM in series [1] and 200 µM in series [7]. Also, the CC90 at 72 h in series [1] and in series [7] was over 300 µM in each case. The half-maximal inhibitory concentration (IC50) in the series on Trypanosoma cruzi [2] was over 100 µM; with Trypanosoma cruzi [4], 58.6 µM; in the series on Leishmania chagasi [6], 40.5 µM; with Leishmania chagasi [9], over 100 µM. Also, the concentration for an effect of 90% (IC90) is over 100 µM in the series on Trypanosoma cruzi [2], 96.4 µM in the series on Trypanosoma cruzi [4], 47 µM in the series on Leishmania chagasi [6] and over 100 µM in the series with Leishmania chagasi [9]. The “Selectivity Index” value in series [3] is recorded as over 3; in [5], over 5; in series [8], 4.93; in [10], over 2.
In the case of `Cc1ccc([C@@H]2C[C@@H]3Cc4cc(C)ccc4N2O3)cc1` (relative stereo), the CC50 at 72 h in series [1] was found to be 208 µM; in series [7], 74 µM. The CC90 at 72 h in series [1] was over 300 µM; in series [7], 126 µM. In addition, the IC50 is 23.2 µM in the series on Trypanosoma cruzi [2], 45.3 µM with Trypanosoma cruzi [4], 99 µM in the series with Leishmania chagasi [6] and over 100 µM with Leishmania chagasi [9]. The concentration for an effect of 90% (IC90) is 85.4 µM in the series on Trypanosoma cruzi [2], 90 µM with Trypanosoma cruzi [4], over 100 µM in the series on Leishmania chagasi [6] and over 100 µM with Leishmania chagasi [9]. Besides, the “Selectivity Index” value in [3] was 8.97; in series [5] it was 4.6; in series [8] it was 0.75; in series [10], over 0.74.
On to `Clc1ccc([C@@H]2C[C@@H]3Cc4cc(Cl)ccc4N2O3)cc1` (relative stereo), for which the CC50 at 72 h in [1] and in series [7] was over 300 µM in each case. The CC90 at 72 h in [1] and in series [7] was over 300 µM in each case. Besides, the IC50 with Trypanosoma cruzi [2] is 15 µM; with Trypanosoma cruzi [4], over 100 µM; with Leishmania chagasi [6], 33.2 µM; in the series on Leishmania chagasi [9], over 100 µM. Also, the IC90 in the series on Trypanosoma cruzi [2] was over 100 µM; in the series with Trypanosoma cruzi [4] it was over 100 µM; in the series with Leishmania chagasi [6] it was 50.1 µM; with Leishmania chagasi [9] it was over 100 µM. The “Selectivity Index” value is recorded as over 20 in series [3], over 3 in [5], over 9 in series [8] and over 3 in [10].
For the compound `Clc1ccc2c(c1)C[C@H]1C[C@@H](c3ccc(Br)cc3)N2O1` (relative stereo), the CC50 at 72 h in series [1] is over 300 µM; in series [7] it was 236 µM. Further, the CC90 at 72 h in series [1] and in series [7] was over 287 µM throughout. The half-maximal inhibitory concentration (IC50) in the series on Trypanosoma cruzi [2] was 30.1 µM; in the series on Trypanosoma cruzi [4] it was 60.6 µM; with Leishmania chagasi [6], 32.5 µM; in the series on Leishmania chagasi [9], over 95.4 µM. For the same compound, the IC90 in the series with Trypanosoma cruzi [2] is over 100 µM; in the series on Trypanosoma cruzi [4] it was over 95.4 µM; in the series with Leishmania chagasi [6] it was 42.2 µM; in the series with Leishmania chagasi [9] it was over 95.4 µM. In addition, the “Selectivity Index” value in [3] is given as over 10; in series [5], over 4; in series [8], 7.24; in [10], over 2.
For `Fc1ccc2c(c1)C[C@H]1C[C@@H](c3ccc(Cl)cc3)N2O1` (relative stereo), the half-maximal cytotoxic concentration (CC50) at 72 h in series [1] and in series [7] was over 300 µM in each case. The CC90 at 72 h in series [1] and in series [7] was over 300 µM throughout. Moreover, the half-inhibitory concentration (IC50) in the series on Trypanosoma cruzi [2] was 35.4 µM; with Trypanosoma cruzi [4], 40.2 µM; in the series with Leishmania chagasi [6], 35.2 µM; in the series on Leishmania chagasi [9], over 100 µM. Moreover, the 90% effect concentration (IC90) with Trypanosoma cruzi [2] is 85.8 µM; in the series on Trypanosoma cruzi [4] it was 104 µM; in the series with Leishmania chagasi [6], 41.8 µM; in the series on Leishmania chagasi [9] it was over 100 µM. Further, the “Selectivity Index” value in series [3] was over 8; in series [5] it was over 7; in series [8], over 8; in series [10] it was over 3.
